Reference: ChEMBL document CHEMBL4325839, “Design, synthesis and biological evaluations of quaternization harman analogues as potential antibacterial agents” (Eur J Med Chem, 2018)
≈ marks a conversion by molar mass, not a printed value.

What was measured:
Staphylococcus aureus [1] = experiment: Antibacterial activity against methicillin-resistant Staphylococcus aureus ATCC 43300 after 12 to 14 hrs by double dilution method; type: functional
How it was run: (§1)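 Broth double-dilution MIC per NCCLS. Bacteria at 1×10^6 CFU/mL in Luria-Bertani medium. Compounds dissolved in DMSO as stock, then diluted in medium to 200, 100, 50, 25, 12.5, 6.25 and 3.125 nmol/mL (DMSO <0.5%); some also tested at 256–1 µg/mL. Incubated at 37 °C for 12–14 h. MIC read as lowest concentration giving visible growth inhibition.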

Bacillus cereus = experiment: Antibacterial activity against Bacillus cereus CGMCC 1.1846 after 12 to 14 hrs by double dilution method; type: functional
Bacillus subtilis = experiment: Antibacterial activity against Bacillus subtilis 769 after 12 to 14 hrs by double dilution method; type: functional
Escherichia coli = experiment: Antibacterial activity against Escherichia coli CGMCC 1.1636 after 12 to 14 hrs by double dilution method; type: functional
Staphylococcus aureus [2] = experiment: Antibacterial activity against Staphylococcus aureus CGMCC 1.8721 after 12 to 14 hrs by double dilution method; type: functional
Ralstonia solanacearum = experiment: Antibacterial activity against Ralstonia solanacearum CGMCC 1.12711 measured after 12 to 14 hrs by double dilution method; type: functional; how it was run: as §1
[3] = Cytotoxicity against […] MARC145 cells assessed as cell viability at 8 ug/ml by MTT assay; type: cell-based; conditions: chlorocebus aethiops, read-out: Activity
[4] = Cytotoxicity against human L02 cells assessed as cell viability at 8 ug/ml by MTT assay; type: cell-based; conditions: read-out: Activity
How it was run: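 MTT viability assay on normal cells (MARC 145 monkey kidney, L02 human hepatocyte) exposed to 8 µg/mL; MTT in PBS then 4 h at 37 °C, 5% CO2; formazan dissolved in DMSO with 15 min shaking; absorbance at 540 nm; viability = treated/untreated absorbance × 100%.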

SMILES | MIC (Staphylococcus aureus [1]) [µM] | MIC (Bacillus cereus) [µM] | MIC (Bacillus subtilis) [µM] | MIC (Escherichia coli) [µM] | MIC (Staphylococcus aureus [2]) [µM] | MIC (Ralstonia solanacearum) [µM] | viability at 8 ug/ml [3] [%] | viability at 8 ug/ml [4] [%]
COc1ccc2[nH]c3c(-c4ccco4)nccc3c2c1 | > 200 | > 200 | > 200 | > 200 | > 200 | > 200 | – | –
COc1ccc2[nH]c3c(-c4ccccn4)nccc3c2c1 | > 200 | > 200 | > 200 | > 200 | > 200 | > 200 | – | –
COC(=O)c1ccc(-c2nccc3c2[nH]c2ccc(OC)cc23)cc1 | > 200 | > 200 | > 200 | > 200 | > 200 | > 200 | – | –
COC(=O)c1ccc(-c2c3[nH]c4ccc(OC)cc4c3cc[n+]2Cc2ccc(F)cc2)cc1 | 200 | 200 | 75 | – | 100 | 150 | – | –
COc1ccc2[nH]c3c(-c4ccco4)[n+](Cc4ccc(C)cc4)ccc3c2c1 | 50 | 100 | 25 | 100 | 50 | 25 | – | –
COc1ccc2[nH]c3c(-c4ccco4)[n+](Cc4ccc(C(F)(F)F)cc4)ccc3c2c1 | 25 | 50 | 25 | 50 | 25 | 25 | 88.5 | 74.3
COC(=O)c1ccc(-c2c3[nH]c4ccc(OC)cc4c3cc[n+]2Cc2ccccc2F)cc1 | 200 | 200 | 100 | – | 200 | 150 | – | –
COC(=O)c1ccc(-c2c3[nH]c4ccc(OC)cc4c3cc[n+]2Cc2ccc(Br)cc2)cc1 | 37.5 | 37.5 | 25 | – | 25 | 25 | 94.8 | 73.5
COC(=O)c1ccc(-c2c3[nH]c4ccccc4c3cc[n+]2Cc2ccccc2)cc1 | 200 | 200 | 100 | > 200 | 100 | 100 | – | –
c1ccc2c(c1)[nH]c1c(-c3ccc4c(c3)OCO4)nccc12 | > 200 | > 200 | > 200 | > 200 | > 200 | > 200 | – | –
COc1ccc2[nH]c3c(-c4ccco4)[n+](Cc4ccccc4)ccc3c2c1 | 100 | 200 | 50 | > 200 | 100 | 100 | – | –
FC(F)(F)c1ccc(C[n+]2ccc3c([nH]c4ccccc43)c2-c2ccc3c(c2)OCO3)cc1 | 25 | 50 | 25 | 100 | 25 | 25 | 96.3 | 85.7
c1coc(-c2nccc3c2[nH]c2ccccc23)c1 | > 200 | > 200 | > 200 | > 200 | > 200 | > 200 | – | –
COc1ccc2[nH]c3c(-c4ccc5c(c4)OCO5)nccc3c2c1 | 200 (≈ 63.7 µg/mL) | > 200 | > 200 | > 200 | 200 (≈ 63.7 µg/mL) | > 200 | – | –
COC(=O)c1ccc(-c2c3[nH]c4ccc(OC)cc4c3cc[n+]2Cc2ccccc2)cc1 | 200 | 200 | 100 | > 200 | 100 | 100 | – | –
CO/N=C(\C(=O)N[C@@H]1C(=O)N2C(C(=O)O)=C(COC(C)=O)CS[C@H]12)c1csc(N)n1 [CEFOTAXIME SODIUM] | 25 | 25 | 3.12 | 1.56 | 1.56 | 3.12 | – | –
COc1ccc2[nH]c3c(-c4ccc5c(c4)OCO5)[n+](Cc4ccc(C)cc4)ccc3c2c1 | 25 | 50 | 25 | 200 | 25 | 25 | 98.5 | 82.2
COC(=O)c1ccc(-c2c3[nH]c4ccc(OC)cc4c3cc[n+]2Cc2cccc(Br)c2)cc1 | 50 | 75 | 25 | – | 50 | 25 | – | –
Cc1ccc(C[n+]2ccc3c([nH]c4ccccc43)c2-c2ccccn2)cc1 | 50 | 100 | 100 | > 200 | 25 | 50 | – | –
COc1ccc2[nH]c3c(-c4ccccn4)[n+](Cc4ccc(C)cc4)ccc3c2c1 | 100 | 200 | 100 | > 200 | 100 | 100 | – | –

SMILES | MIC (Staphylococcus aureus [1]) [µM] | MIC (Bacillus cereus) [µM] | MIC (Bacillus subtilis) [µM] | MIC (Escherichia coli) [µM] | MIC (Staphylococcus aureus [2]) [µM] | MIC (Ralstonia solanacearum) [µM] | viability at 8 ug/ml [3] [%] | viability at 8 ug/ml [4] [%]
COC(=O)c1ccc(-c2nccc3c2[nH]c2ccccc23)cc1 | > 200 | > 200 | > 200 | > 200 | > 200 | > 200 | – | –
COC(=O)c1ccc(-c2c3[nH]c4ccccc4c3cc[n+]2Cc2ccc(C)cc2)cc1 | 50 | 100 | 50 | 200 | 50 | 50 | – | –
c1ccc(C[n+]2ccc3c([nH]c4ccccc43)c2-c2ccc3c(c2)OCO3)cc1 | 100 | 100 | 50 | > 200 | 100 | 100 | – | –
COC(=O)c1ccc(-c2c3[nH]c4ccccc4c3cc[n+]2Cc2ccc(C(F)(F)F)cc2)cc1 | 50 | 100 | 50 | 200 | 50 | 50 | – | –
c1ccc(C[n+]2ccc3c([nH]c4ccccc43)c2-c2ccccn2)cc1 | > 200 | > 200 | > 200 | > 200 | > 200 | > 200 | – | –
C[C@@H]1O[C@@H]1P(=O)(O)O [PHOSPHOMYCIN DISODIUM] | 50 | 25 | 12.5 | 6.25 | 100 | 50 | – | –
COc1ccc2[nH]c3c(-c4ccc5c(c4)OCO5)[n+](Cc4ccccc4)ccc3c2c1 | 50 | 200 | 50 | > 200 | 100 | 50 | – | –
c1ccc(C[n+]2ccc3c([nH]c4ccccc43)c2-c2ccco2)cc1 | 100 | > 200 | 100 | > 200 | 100 | 100 | – | –
Cc1ccc(C[n+]2ccc3c([nH]c4ccccc43)c2-c2ccco2)cc1 | 50 | 100 | 25 | 100 | 50 | 25 | – | –
COc1ccc2[nH]c3c(-c4ccccn4)[n+](Cc4ccccc4)ccc3c2c1 | > 200 | > 200 | > 200 | > 200 | > 200 | > 200 | – | –
c1ccc(-c2nccc3c2[nH]c2ccccc23)nc1 | > 200 | > 200 | > 200 | > 200 | > 200 | > 200 | – | –
COC(=O)c1ccc(-c2c3[nH]c4ccc(OC)cc4c3cc[n+]2Cc2cccc(F)c2)cc1 | 200 | 200 | 75 | – | 200 | 150 | – | –
COC(=O)c1ccc(-c2c3[nH]c4ccc(OC)cc4c3cc[n+]2Cc2ccc(Cl)cc2)cc1 | 100 | 50 | 50 | – | 50 | 37.5 | – | –
Cc1ccc(C[n+]2ccc3c([nH]c4ccccc43)c2-c2ccc3c(c2)OCO3)cc1 | 50 | 100 | 25 | > 200 | 50 | 50 | – | –
COC(=O)c1ccc(-c2c3[nH]c4ccc(OC)cc4c3cc[n+]2Cc2ccccc2Br)cc1 | 75 | 100 | 50 | – | 75 | 50 | – | –
COC(=O)c1ccc(-c2c3[nH]c4ccc(OC)cc4c3cc[n+]2Cc2ccc([N+](=O)[O-])cc2)cc1 | 200 | 200 | 200 | – | 100 | 100 | – | –
COC(=O)c1ccc(-c2c3[nH]c4ccc(OC)cc4c3cc[n+]2Cc2ccc(C)cc2)cc1 | 100 | 50 | 50 | > 200 | 50 | 50 | – | –
COC(=O)c1ccc(-c2c3[nH]c4ccc(OC)cc4c3cc[n+]2Cc2ccc(F)cc2F)cc1 | > 200 | 200 | 100 | – | 100 | 100 | – | –
COc1ccc2[nH]c3c(-c4ccccn4)[n+](Cc4ccc(C(F)(F)F)cc4)ccc3c2c1 | 100 | 200 | 100 | > 200 | 100 | 100 | – | –
FC(F)(F)c1ccc(C[n+]2ccc3c([nH]c4ccccc43)c2-c2ccccn2)cc1 | 50 | 100 | 50 | > 200 | 25 | 50 | – | –
